Key:
[1] = Growth inhibition of human OVCAR3 cells assessed as cell growth at 10^-7 M incubated for 48 hrs by sulforhodamine B assay; assay type: functional; settings: OVCAR-3, 48 h, read-out: Activity
[2] = test system: MDA-MB-231; assay: Growth inhibition of human MDA-MB-231 cells assessed as cell growth at 10 uM incubated for 48 hrs by sulforhodamine B assay; assay type: functional; settings: MDA-MB-231, 48 h, read-out: Activity
[3] = Growth inhibition of human TK10 cells assessed as cell growth at 10^-5 M incubated for 48 hrs by sulforhodamine B assay; assay type: functional; settings: TK-10, 48 h, read-out: Activity
[4] = Growth inhibition of human SF268 cells assessed as cell growth at 10^-7 M incubated for 48 hrs by sulforhodamine B assay; assay type: functional; settings: SF-268, 48 h, read-out: Activity
[5] = test system: MCF7; assay: Growth inhibition of human MCF7 cells assessed as cell growth at 10^-7 M incubated for 48 hrs by sulforhodamine B assay; assay type: functional; settings: MCF7, 48 h, read-out: Activity
[6] = Growth inhibition of human BT549 cells assessed as cell growth at 10 uM incubated for 48 hrs by sulforhodamine B assay; assay type: functional; settings: BT-549, 48 h, read-out: Activity
Method in brief: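 One-dose screen at 10 µM final. Cells are plated at 5,000–40,000 per well according to doubling time and preincubated 24 h at 37 °C, 5% CO₂. Compound (DMSO stock diluted in medium with 50 µg/ml gentamicin) is then added for 48 h. Growth percent is read by sulforhodamine B staining, absorbance at 515 nm.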

[7] = test system: SK-MEL-28; assay: Growth inhibition of human SK-MEL-28 cells assessed as cell growth at 10 uM incubated for 48 hrs by sulforhodamine B assay; assay type: functional; settings: SK-MEL-28, 48 h, read-out: Activity
[8] = Growth inhibition of human SKOV3 cells assessed as cell growth at 10^-5 M incubated for 48 hrs by sulforhodamine B assay; assay type: functional; settings: SK-OV-3, 48 h, read-out: Activity
[9] = Growth inhibition of human HCT15 cells assessed as cell growth at 10 uM incubated for 48 hrs by sulforhodamine B assay; assay type: functional; settings: HCT-15, 48 h, read-out: Activity
Method in brief: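 Primary screen at one dose (10 µM) across 60 human cancer cell lines. Readout was growth percent relative to untreated control and time-zero.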

[10] = test system: SR; assay: Growth inhibition of human SR cells assessed as cell growth at 10^-5 M incubated for 48 hrs by sulforhodamine B assay; assay type: functional; settings: read-out: Activity
[11] = test system: K562; assay: Growth inhibition of human K562 cells assessed as cell growth at 10^-5 M incubated for 48 hrs by sulforhodamine B assay; assay type: functional; settings: K562, 48 h, read-out: Activity
[12] = test system: NCI-H322M; assay: Growth inhibition of human NCI-H322M cells incubated for 48 hrs by sulforhodamine B assay; assay type: functional
Method in brief: (§1)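 Cells were plated at 5,000–40,000 per well according to doubling time and preincubated 24 h at 37 °C in 5% CO2; time-zero plates were then TCA-fixed. Five concentrations (10-fold or ½-log dilutions, DMSO stock) were incubated 48 h. Cells were TCA-fixed, stained with 0.4% SRB and read at 515 nm. GI50 was taken where [(Ti−Tz)/(C−Tz)]×100 = 50.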

[13] = test system: SK-MEL-2; assay: Growth inhibition of human SK-MEL-2 cells incubated for 48 hrs by sulforhodamine B assay; assay type: functional; settings: SK-MEL-2, 48 h; method in brief: as §1
[14] = Growth inhibition of human RXF393 cells assessed as cell growth at 10^-7 M incubated for 48 hrs by sulforhodamine B assay; assay type: functional; settings: RXF 393, 48 h, read-out: Activity
[15] = Growth inhibition of human SNB75 cells assessed as cell growth at 10^-6 M incubated for 48 hrs by sulforhodamine B assay; assay type: functional; settings: SNB-75, 48 h, read-out: Activity
[16] = test system: SK-MEL-5; assay: Growth inhibition of human SK-MEL-5 cells incubated for 48 hrs by sulforhodamine B assay; assay type: functional; settings: SK-MEL-5, 48 h; method in brief: as §1
[17] = Growth inhibition of human HCC2998 cells assessed as cell growth at 10^-8 M incubated for 48 hrs by sulforhodamine B assay; assay type: functional; settings: HCC 2998, 48 h, read-out: Activity
Method in brief: (§2)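 Cells seeded at 5,000–40,000/well according to doubling time and preincubated 24 h at 37 °C, 5% CO2. Time-zero plates were TCA-fixed. DMSO concentrate was diluted in medium with 50 µg/ml gentamicin to give five concentrations (10-fold or ½ log steps), then exposed 48 h. Cells were TCA-fixed, stained with 0.4% SRB and read at 515 nm. Percent growth was taken against time-zero and control; GI50, TGI and LC50 derived.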

[18] = test system: CCRF-CEM; assay: Growth inhibition of human CCRF-CEM cells assessed as cell growth at 10^-4 M incubated for 48 hrs by sulforhodamine B assay; assay type: functional; settings: read-out: Activity
Method in brief: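 Leukemia line in the five-dose format: five concentrations from 10-fold or ½-log serial dilutions. Plated at 5,000–40,000 cells per well, preincubated 24 h, then compound added for 48 h at 37 °C, 5% CO₂. Sulforhodamine B absorbance read at 515 nm. Growth is computed against time-zero (Tz) and control (C) readings; GI₅₀ is where [(Ti−Tz)/(C−Tz)]×100 = 50.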

[19] = test system: Malme-3M; assay: Growth inhibition of human MALME-3M cells incubated for 48 hrs by sulforhodamine B assay; assay type: functional; method in brief: as §1
[20] = target: Albumin (Bos taurus, UniProt P02769); assay: Binding affinity to bovine serum albumin assessed as enhancement in emission spectra up to 20 uM by fluorescence spectroscopic analysis relative to control; assay type: ADME; settings: cattle, isolated protein
Method in brief: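 Fluorescence titration of 10 µM BSA in 0.1 M phosphate buffer pH 7.4 with compound at 0–20 µM, diluted from DMSO stocks. Excitation 280 nm, slit 10 nm, 1 cm quartz cell, 300 K. Changes in the 350 nm Trp emission, new bands near 370–373 nm and isoemissive points are read against BSA alone.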

[21] = test system: NCI/ADR-RES; assay: Growth inhibition of human NCI/ADR-RES cells assessed as cell growth at 10^-4 M incubated for 48 hrs by sulforhodamine B assay; assay type: functional; settings: read-out: Activity
[22] = Growth inhibition of human DU145 cells assessed as cell growth at 10^-7 M incubated for 48 hrs by sulforhodamine B assay; assay type: functional; settings: DU-145, 48 h, read-out: Activity; method in brief: as §2
[23] = test system: SR; assay: Growth inhibition of human SR cells incubated for 48 hrs by sulforhodamine B assay; assay type: functional; method in brief: as §1
[24] = read-out: LC50 (the source's name)
[25] = read-out: pLC50 (the source's name) (converted)

Chain of Albumin (P02769 whole entry): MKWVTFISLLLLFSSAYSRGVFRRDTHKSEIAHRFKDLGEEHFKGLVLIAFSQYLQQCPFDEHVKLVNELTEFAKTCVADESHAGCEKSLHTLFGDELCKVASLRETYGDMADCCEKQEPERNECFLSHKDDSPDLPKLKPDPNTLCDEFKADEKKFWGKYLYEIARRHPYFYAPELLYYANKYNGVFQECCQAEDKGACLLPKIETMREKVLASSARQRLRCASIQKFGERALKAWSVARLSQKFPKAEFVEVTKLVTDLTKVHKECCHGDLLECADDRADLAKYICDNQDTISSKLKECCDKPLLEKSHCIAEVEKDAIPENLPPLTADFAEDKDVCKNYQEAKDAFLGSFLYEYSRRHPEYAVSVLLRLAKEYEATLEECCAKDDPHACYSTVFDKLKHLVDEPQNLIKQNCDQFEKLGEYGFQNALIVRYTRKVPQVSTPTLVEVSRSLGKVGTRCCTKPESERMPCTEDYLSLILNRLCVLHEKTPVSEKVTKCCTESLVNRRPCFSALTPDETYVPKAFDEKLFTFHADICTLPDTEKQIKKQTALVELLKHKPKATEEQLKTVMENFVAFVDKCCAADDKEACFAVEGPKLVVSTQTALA

`Clc1ccc(-c2nc(Nc3ccc(-c4nc5ccccc5[nH]4)cc3)nc(N3CCOCC3)n2)cc1` gave a growth at 0.1 µM [1] of 97%, a growth at 10 µM [2] of -76.7% and a growth at 10 µM [3] of -96%. It also gave a growth at 0.1 µM [4] of 96%, a growth at 0.1 µM [5] of 86% and a growth at 10 µM [6] of -73.6%. It also gave a growth at 10 µM [7] of -84.7%, a growth at 10 µM [8] of -96% and a growth at 10 µM [9] of -92.6%. For the same compound, the growth at 10 µM [10] was -21%, the growth at 10 µM [11] was -70% and the GI50 ([12]; read-out: GI50) was 303 nM. The TGI ([12]; read-out: TGI) was 1070 nM, the GI50 ([12]; read-out: pGI50 (converted)) was 302 nM and the TGI ([12]; read-out: pTGI (converted)) was 1070 nM. For the same compound, the GI50 ([13]; read-out: GI50) was 1800 nM, the TGI ([13]; read-out: TGI) was 3.37 µM and the GI50 ([13]; read-out: pGI50 (converted)) was 1820 nM. It also gave a TGI ([13]; read-out: pTGI (converted)) of 3.39 µM, a growth at 0.1 µM [14] of 106% and a growth at 1 µM [15] of 95%. For the same compound, the GI50 ([16]; read-out: GI50) was 1690 nM, the CC50 [16, 24] was 5.79 µM and the TGI ([16]; read-out: TGI) was 3.13 µM. The GI50 ([16]; read-out: pGI50 (converted)) was 1700 nM, the CC50 [16, 25] was 5.75 µM and the TGI ([16]; read-out: pTGI (converted)) was 3.16 µM. It also gave a growth at 0.01 µM [17] of 94%, a growth at 100 µM [18] of -36% and a GI50 ([19]; read-out: GI50) of 2100 nM. The TGI ([19]; read-out: TGI) was 3.86 µM, the GI50 ([19]; read-out: pGI50 (converted)) was 2090 nM and the TGI ([19]; read-out: pTGI (converted)) was 3.89 µM. The Activity [20] was 49.1%, the growth at 100 µM [21] was -7% and the growth at 0.1 µM [22] was 96%. The GI50 ([23]; read-out: GI50) was 31 nM, the CC50 [23, 24] was > 100 µM and the GI50 ([23]; read-out: pGI50 (converted)) was 30.9 nM. The CC50 [23, 25] was > 100 µM.
